Screens from PubChem BioAssay.
bCat nuc transl: modulators of beta-catenin nuclear translocation, primary screen, imaging, HeLa cells, immunofluorescence, high-content. nuclear translocation activity, % at 5 µM. 190,000 tested, 0.3% active. AID 1665, 2009;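 active means nuclear translocation activity above 50% at 5 µM, with a well cell count of 50 or more; inconclusive means wells under 50 cells across six images, flagged as toxic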;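 further: per-cell ratio of nuclear to cytoplasmic median beta-catenin stain intensity; plate controls were DMSO negative control for no effect and GSK-3 inhibitor IX positive control for full effect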
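System: Human HeLa cells, endogenous beta-catenin | Compound dosing: 5 µM primary, 0.02–20 µM confirmation | Timing: 24 h compound exposure at 37°C, 5% CO2 | Measured by: Fluorescence imaging of beta-catenin antibody stain plus DAPI | Read-out basis: % activation of per-cell nuclear versus cytoplasmic median beta-catenin signal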
Autophagy mod: autophagy modulators in MEF cells, primary screen, imaging, high-content, MEF GFP-LC3. MEF GFP-LC3 puncta imaging; test concentration mostly 10 µM. calls only at 10 µM (by protocol). 190,000 tested, 0.98% active. AID 463193, 2010;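 active means percentage of spot-positive cells more than 3 SD above its plate mean, without a fluorescence outlier flag or 80% toxicity; inconclusive means no clear call, values can overlap the other calls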;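 further: spot-positive cell cutoff set from DMSO-treated cells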
MT stabilize HCS: microtubule stabilizers in HeLa cells, primary screen, imaging, high-content imaging; AID 2205, 2009; % tubulin-high responders, % at 10 µM; 200,000 tested, 0.83% active; HeLa tubulin immunostaining HCS, 24 h; share of cells brighter than vehicle mean+2SD;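 active means plate Z-score above 3 for both tubulin-high and condensed-nucleus cell shares, with cell loss under 80%, at 10 µM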;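 further: anti alpha tubulin signal scored within the nucleus-defined area of each cell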
Furin inh: human furin inhibitors, primary screen, biochemical, fluorescence intensity; AID 463115, 2010; 220,000 tested, 0.061% active; inhibition, % at 20 µM or 30 µM; purified furin, fluorogenic substrate cleavage; P09958; in the data active means inhibition above about 25%
Target sequence (P09958 108-714 limits assumed): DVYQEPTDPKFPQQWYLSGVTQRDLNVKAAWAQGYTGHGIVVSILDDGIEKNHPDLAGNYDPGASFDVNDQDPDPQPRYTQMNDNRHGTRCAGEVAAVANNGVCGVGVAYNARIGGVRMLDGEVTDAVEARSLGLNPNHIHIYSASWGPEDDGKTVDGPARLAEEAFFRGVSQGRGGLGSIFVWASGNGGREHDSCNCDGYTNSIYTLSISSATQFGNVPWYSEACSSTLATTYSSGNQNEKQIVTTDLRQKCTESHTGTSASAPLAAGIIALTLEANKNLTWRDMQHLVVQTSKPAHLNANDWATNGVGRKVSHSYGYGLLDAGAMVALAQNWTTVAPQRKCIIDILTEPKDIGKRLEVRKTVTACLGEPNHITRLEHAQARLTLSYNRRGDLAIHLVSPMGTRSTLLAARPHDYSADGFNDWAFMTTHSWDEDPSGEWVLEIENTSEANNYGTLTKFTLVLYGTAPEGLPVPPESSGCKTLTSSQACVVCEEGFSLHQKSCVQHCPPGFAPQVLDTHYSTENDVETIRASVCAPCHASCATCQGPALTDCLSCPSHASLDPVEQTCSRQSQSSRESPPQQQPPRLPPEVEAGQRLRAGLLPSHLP
HSV replic up: enhancers of HSV replication in host cells, fold increase, host cell viability; HSV replication augmentation in cells; maximum fold increase; 220,000 tested, 0.005% active; AID 1956, 2009; in the data active means maximum fold increase above about 1.5; inconclusive means no clear call, values can overlap the other calls; tested in PC3 cells
Insulin prom up: insulin promoter activators in MIN6 cells, imaging, high-content screening, mouse beta cells; MIN6 insulin promoter-GFP reporter; active compounds read high; z-score at 5 µM; 190,000 tested, 0.3% active; AID 1625, 2009;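 active means z-score above 3 at 5 µM with at least 500 cells counted in the well; inconclusive means wells under 500 cells, flagged as cytotoxic or low count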
An asterisk follows results filed as active; i = inactive; ? = inconclusive; / = not tested or not shown; + = active, no number. A selection: hits, their analogues and other compounds. The true share with any hit is near 1.9%.

SMILES	bCat nuc transl	Autophagy mod	MT stabilize HCS	Furin inh	HSV replic up	Insulin prom up
COc1ccc2c(c1)c(=O)c(C(=O)c1ccccc1)cn2Cc1ccccc1	-0.7	i	17.1*	-3.4	/	0.68
O=C(NC1(C(F)(F)F)NC(=O)N(c2ccccc2F)C1=O)c1ccncc1 (centres undefined)	-0.7	i	2.3	-17.3	i	0.67
COc1ccc(/C=C(\C#N)C(=O)OCC(=O)Nc2c(C)cccc2C(C)C)cc1	-1.6	i	2.5	-25.8	i	3.36*
CCN1/C(=N\N)c2cccc3cccc1c23	-0.1	+	18.8	-13.4	?	1.79
COc1ccc(CN2CCN(Cc3nc4ccccc4s3)CC2CCO)c(C)c1C (centres undefined)	1.9	i	1.3	-11.8	i	-0.07
CCN(CC)CCN1C(=O)C(O)=C(C(=O)c2ccc(C)o2)C1c1ccccn1 (centres undefined)	/	+	3.1	-10.5	i	/
Cc1ccc(C(C(=O)NCc2ccccc2)N(Cc2cccs2)C(=O)c2ccc3c(c2)OCCO3)cc1 (centres undefined)	-2.2	+	8.1	-20.9	i	-1.25
CCOCCCNC(=O)/C(C#N)=C/c1cc(Br)c(O)c(Br)c1	50.2*	/	/	-3.7	i	-0.09
Oc1ccccc1CN1CCC(C(O)(c2ccccc2)c2ccccc2)CC1	-0.8	i	4.0	-29.5	i	-0.55
COC(=O)c1ccc(CO/N=C/c2ccc(OC)cc2)o1	-0.3	i	3.8	-28.8	i	-0.14
O=C(Cc1ccccc1Cl)Nc1cccnc1	0.0	i	1.9	-26.0	i	0.42
O=[N+]([O-])c1ccc(N2CCCCC2)c(-c2nn[nH]n2)c1	-0.4	i	2.6	-22.7	i	0.49
COc1ccc(C=C2c3ccccc3C(=O)c3ccccc32)c(OC)c1	81.9*	/	/	-13.8	i	?
O=C(OCn1ncc(Br)c(Br)c1=O)c1c(F)cccc1F	2.7	+	2.3	-19.4	i	?
Cc1cc(=O)oc2cc(NC(=O)c3cc4ccccc4o3)ccc12	-3.4	+	1.7	-3.2	/	/
COc1ccc(C(=O)CSc2nc(N)nc(SC)c2C#N)cc1	1.8	i	1.6	-17.5	i	-0.61
C=C(C)Cn1c(=O)c(NC(=O)c2ccccc2)c2n(c1=S)CCC2	-0.7	i	1.2	-7.3	i	-0.54
O=C(/C=C/c1ccc2ccccc2n1)c1cc(Br)ccc1O	-0.7	/	/	-0.8	i	4.36*
CCOC(=O)C1(CCOc2ccccc2)CCN(Cc2ccc(-n3cccn3)cc2)CC1	-1.4	i	1.6	-27.7	i	/
COC(=O)c1ccc(COc2ccc3c(C)c(C)c(=O)oc3c2)o1	/	i	4.0	-26.0	i	3.49*
COc1cc(NC(=O)COc2ccc(Cl)cc2)ccc1-c1cc2ccccc2oc1=O	-1.1	i	23.7*	-8.9	i	0.06
COc1ccc(NC(=O)CCC(=O)c2cccs2)cc1S(=O)(=O)Nc1ccc(Cl)cc1	20.1	i	17.4*	-16.1	i	-0.32
O=C(N/N=C/c1cn(-c2ccccc2)nc1-c1ccc(F)cc1)c1ccc2c(c1)OCO2	0.6	i	16.1*	-4.9	i	-0.44
CCN1C(=O)CSc2ccc(C(=O)NCc3ccccc3OC)cc21	-0.4	i	1.2	-13.5	i	3.1*
Cc1cc(C)n(-c2nc3ccccc3c(=O)n2OCC(=O)OCc2ccccc2)n1	-1.7	+	1.6	-13.8	/	-1.06
SMILES	bCat nuc transl	Autophagy mod	MT stabilize HCS	Furin inh	HSV replic up	Insulin prom up
CNC(=O)CN(c1cc(OCCOC)c(Cl)cc1Cl)S(=O)(=O)c1ccc(OC)cc1	-1.8	i	15.8*	-31.4	/	0.57
CCOC(=O)c1[nH]c(C)c(C(=O)Nc2ccc(C)cc2C)c1C	7.7	/	16.5*	-5.4	i	0.13
CC1CC(C)CN(C(=O)c2cccc3c2-c2ccccc2C3=O)C1 (centres undefined)	0.4	/	/	-29.2	i	3.97*
O=C(Cc1ccccc1)NCCSC1CCCCC1	-2.8	i	3.5	-12.3	i	0.76
CCCSc1nc2c(cnn2-c2ccc(C)c(C)c2)c(=O)[nH]1	/	i	7.1	-29.4	i	-1.86
CCN(CC)c1ccc(/C=N/NC(=O)c2cc(C)nc3ccccc23)cc1	-1.1	/	/	-9.2	i	/
COc1ccccc1C(=O)C1CCCN(C(=O)c2cn3cc(Cl)ccc3n2)C1 (centres undefined)	-1.4	i	1.6	-21.8	i	0.28
Cc1ccc(Nc2nc(NCCCN3CCOCC3)nc(N)c2[N+](=O)[O-])cc1	1.8	+	2.8	11.0	i	-0.27
CC1CCCCN1c1cc(C#N)c(C#N)cc1[N+](=O)[O-] (centres undefined)	2.2	i	2.9	-13.8	i	-0.79
Cc1ccc(C2=NN(C(=O)c3cccs3)C(c3ccccc3O)C2)cc1 (centres undefined)	1.2	+	3.8	-17.3	i	-0.17
C=CCn1c(SCC(=O)N2CCOCC2)nc2sc3c(c2c1=O)CCCC3	/	+	3.6	-12.5	i	-2.64
COc1ccc(Nc2cc(C)nc3nc(C)nn23)c(OC)c1	-1.3	i	2.7	-15.0	i	0.41
CCOc1ccccc1NC(=S)N1CCN(c2nc(-c3ccc(F)cc3)cs2)CC1	-0.1	i	1.7	-4.1	i	-1.87
O=C(O)CCCN1C(=O)/C(=C/c2ccc(-c3nc4ccccc4s3)o2)SC1=S	-0.8	i	3.6	1.2	/	0.77
COc1ccc(NC(=S)NC(NC(C)=O)C(Cl)(Cl)Cl)c([N+](=O)[O-])c1 (centres undefined)	-0.4	i	3.2	-9.9	i	-0.17
CCOC(=O)c1[nH]c(C)c(C(=O)OCC(=O)N2CCc3ccccc32)c1C	-13.9	i	3.1	-3.6	i	/
CCOC(=O)N1CCN(S(=O)(=O)c2ccc(C)c([N+](=O)[O-])c2)CC1	-0.5	i	2.8	-1.2	i	-0.2
O=C(c1ccccc1-c1ccccc1)N1CCCCC1	-2.5	i	4.9	-8.5	i	0.79
C=CCn1c(C)cc(C(=O)Cn2ncc(Cl)c(Cl)c2=O)c1C	-1.5	i	2.9	-6.8	i	?
CCNC(=S)N/N=C(\C)c1ccc(N2CCOCC2)cc1	-1.9	+	3.1	-1.4	i	0.43
CCCCCCCCCCn1c2c(c(=N)c3c1CCC3)CCC2	3.2	i	74.2	-9.6	i	?
COc1ccc(/C(C)=N/N=C(N)N)c(OC)c1	1.7	/	/	-28.7	i	0.39
Cc1ccc2c(c1)C=CC(C#N)N2C(=O)c1ccccc1 (centres undefined)	56.3*	i	33.3*	-14.5	i	0.41
